IC50, Activity and inhibition data for seven compounds are collected here from ChEMBL document CHEMBL1154705, “Modulation of carcinogen metabolizing enzymes by new fused heterocycles pendant to 5,6,7,8-tetrahydronaphthalene derivatives” (Eur J Med Chem, 2010).

Calls of active or inactive are those of the source. The rule behind the calls is not given here. A value given as a limit tells only on which side of the number the result lay.

For orientation: IC50 means the concentration that inhibits the measured activity by half. A lower IC50 goes with greater potency. For orientation: inhibition means the drop in the measured response relative to a control, in per cent.

Assay [1] can be described thus: Cytotoxicity against human lymphocytes after 48 hrs by MTT assay. The class given is functional, cell-based. Particulars: lymphocyte. Put shortly: (§1)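 MTT reduction assay: cells seeded at 5 x10⁴ cells/well and incubated 48 h at 37 °C with various concentrations of compounds. Formazan solubilized in acidic isopropanol.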
A short description of assay [2]: Cytotoxicity against mouse Hepa-1c1c7 cells after 48 hrs by MTT assay. Type of assay: functional, cell-based. Put shortly:
as §1
A general note: Tetrazolium assays rely on reduction of a dye to a coloured formazan, in cell work by metabolically active cells.

Assay [3] deals with T1, Epoxide hydrolase 1 (Mus musculus) (UniProt Q9D379).
T1 sequence (whole entry): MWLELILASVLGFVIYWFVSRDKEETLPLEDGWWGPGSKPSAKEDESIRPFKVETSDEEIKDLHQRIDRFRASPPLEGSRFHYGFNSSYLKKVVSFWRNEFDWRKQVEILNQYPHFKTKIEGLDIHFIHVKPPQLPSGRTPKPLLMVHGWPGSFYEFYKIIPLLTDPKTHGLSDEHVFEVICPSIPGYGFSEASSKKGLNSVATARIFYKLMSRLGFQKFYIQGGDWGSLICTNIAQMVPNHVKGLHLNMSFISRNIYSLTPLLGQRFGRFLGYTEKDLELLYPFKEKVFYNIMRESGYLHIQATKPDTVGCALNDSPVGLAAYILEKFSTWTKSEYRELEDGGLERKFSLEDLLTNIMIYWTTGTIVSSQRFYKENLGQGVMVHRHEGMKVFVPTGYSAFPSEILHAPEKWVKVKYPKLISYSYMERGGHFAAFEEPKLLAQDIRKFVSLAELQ
The assay can be described thus: Induction of mEH enzyme in mouse Hepa-1c1c7 assessed as formation of 7(29,39-dihydroxy)propoxycoumarin at 10 µg/ml after 48 hrs.

The subject of assay [4] is Lymphocyte. Kind of assay: Inhibition of methyl methanesulphonate-induced DNA damage in human lymphocyte assessed as tail length at 10 ug/ml after 1 hr before MMS challenge measured after 3 hrs by comet assay. The class given is functional.
The subject of assay [5] is Hepa-1c1c7. The assay can be described thus: Inhibition of CYP1A in mouse Hepa-1c1c7 cells at 1 ug/ml assessed as dealkylation rate of 3-cyano-7-ethoxycoumarin. Type of assay: cell-based.
The test system of assay [6] is Lymphocyte. Kind of assay: Inhibition of methyl methanesulphonate-induced DNA damage in human lymphocyte assessed as inhibition of tail moment at 10 ug/ml after 1 hr before MMS challenge measured after 3 hrs by comet assay. Type of assay: functional, cell-based.
For assay [7], the system named is Hepa-1c1c7. The assay can be described thus: Antioxidant activity in mouse Hepa-1c1c7 cells assessed as increase in total thiol content at […] after 48 hrs. The class given is functional, cell-based. Put shortly: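 Hepa1c1c7 cells (1 x10⁶) exposed to compounds for 48 h (DMSO vehicle diluted 1000-fold; DMSO-treated cells as comparator). Total cellular thiols measured by glutathione disulfide reductase/DTNB enzymatic cycling. Four repeats, mean ± S.D.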

Assay [8] can be described thus: Antioxidant activity assessed as peroxyl radical scavenging activity by ORAC assay. Type of assay: functional.
Assay [9] concerns Hepa-1c1c7. Kind of assay: Induction of GST activity in mouse Hepa-1c1c7 cells at 10 ug/ml after 48 hrs by bicinchoninic acid assay. Type of assay: cell-based. Put shortly:
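Hepa1c1c7 cells in DMEM with 10% FBS, 37 °C, 5% CO₂, treated 48 h with compounds (DMSO diluted 1000-fold). Total GST activity read kinetically at 340 nm. Activity normalized to protein by BCA and given relative to DMSO control (100%). Four repeats, mean ± S.D.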

The nature of assay [10]: Antioxidant activity assessed as hydroxyl radical scavenging activity by ORAC assay. The class given is functional.

With `Cc1cc[n+](CC(=O)c2ccc3c(c2)CCCC3)cc1.[Br-]`, the IC50 in assay [1] and in assay [2] was over 50 µg/mL each time. Moreover, in assay [3], the outcome was Active. Also, in [4], the Activity was 59.41 micrometer. In assay [5], the inhibition is under 10%.

As to `O=C(C[n+]1ccccc1)c1ccc2c(c1)CCCC2.[Br-]`, the outcome in [6], in assay [7], in [8], in assay [9], in [10] and in assay [3] was Active. The IC50 in assay [1] and in assay [2] was over 50 µg/mL in each case. In assay [4], the Activity is 34.31 micrometer. Moreover, the inhibition in assay [5] was under 10%.

As for `COC(=O)c1c(C(=O)OC)c2ccccn2c1C(=O)c1ccc2c(c1)CCCC2`, the IC50 in assay [1] and in [2] was over 50 µg/mL in each case. Also, in assay [4], the Activity was found to be 36.66 micrometer. Besides, the inhibition in [5] was under 10%.

With `Cc1cccc[n+]1CC(=O)c1ccc2c(c1)CCCC2.[Br-]`, the result in assay [6], in assay [8] and in [3] was Active. In addition, the IC50 in assay [1] and in [2] was over 50 µg/mL each time. The Activity in assay [4] was 17.7 micrometer. Moreover, the inhibition in assay [5] was under 10%.

As to `c1ccc2c(c1)nc1[nH]c(-c3ccc4c(c3)CCCC4)cn12`, the result in assay [6], in assay [7] and in assay [9] was Active. Besides, the IC50 in assay [1] and in [2] was over 50 µg/mL each time. The Activity in [4] was 17.2 micrometer. In [5], the inhibition came to 26.4%.

For the compound `COC(=O)c1c(C(=O)OC)c2cc(C)ccn2c1C(=O)c1ccc2c(c1)CCCC2`, the result in assay [6], in assay [7] and in assay [10] was Active. Also, the IC50 in assay [1] and in assay [2] was over 50 µg/mL each time. Also, the Activity in [4] was found to be 22.8 micrometer. For the same compound, in assay [5], the inhibition was under 10%.

As to `COC(=O)c1c(C(=O)OC)c2cccc(C)n2c1C(=O)c1ccc2c(c1)CCCC2`, the outcome in [6], in assay [9] and in assay [10] was Active. In addition, the IC50 in assay [1] and in assay [2] was over 50 µg/mL each time. In addition, the Activity in [4] is reported as 18.3 micrometer. Further, in assay [5], the inhibition was under 10%.
